ALR H2O2 inh: human ALR oxidase inhibition via reduced H2O2; AID 485317; inhibition, % (no concentration beside the values); 290,000 compounds, 3.8% hits; purified ALR, DTT oxidation, H2O2 HRP-luminol luminescence; P55789;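 active = mean replicate inhibition above about 79%, with every replicate also reaching it, limit read from the data; inconclusive = only one of the two criteria met; inactive = mean below limit and not every replicate reaching it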
PfM18AAP inh-1: blocks P. falciparum M18 aspartyl aminopeptidase; recombinant PfM18AAP, H-Glu-NHMec fluorogenic cleavage; inhibition, % at 7.35 µM; 290,000 compounds, 1.2% hits; AID 1822;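 active = inhibition above the campaign mean inhibition over all tested compounds plus 3 SD, cut at about 28% in these data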
Rtt109 Vps75: blocks Candida albicans Rtt109/Vps75 acetyltransferase activity; Q5AAJ8; purified Rtt109/Vps75, ThioGlo CoA-SH fluorescence, 4 h; inhibition, % at 34.9 µM; 330,000 compounds, 0.16% hits; AID 540336;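 active = inhibition of at least 50% in every replicate; inconclusive = best replicate reaches 50% inhibition but some replicates fall short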
FAS TE block: inhibitors of human fatty acid synthase thioesterase domain; P49327; recombinant FAS-TE, OMFH fluorogenic substrate, fluorescence endpoint; inhibition, % at 15 µM; 360,000 compounds, 0.67% hits; AID 602261;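 active = compounds whose normalised, plate-corrected inhibition of enzyme fluorescence in the single-dose primary screen is 50% or more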
HDAC3 inhib: blocks human histone deacetylase 3. O15379. recombinant HDAC3, fluorogenic peptide/trypsin coupled, fluorescence. inhibition, % at 8.3 µM. 320,000 compounds, 0.15% hits; in the data active = inhibition above about 26%, passing the limit was not always enough; inconclusive = no clear call, values can overlap the other calls
UCH37 DUB inh: blocks the human deubiquitinase UCH37; Q9Y5K5; purified proteasome/UCH37, Ub-AMC cleavage fluorescence; inhibition, % (no concentration beside the values); 330,000 compounds, 0.33% hits; AID 588478;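 active = mean inhibition over replicate wells above about 20%, limit read from the data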
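assay system = human UCH37 enzyme supplied as purified proteasome complex | amount = proteasome at 0.15 nM in the dispensed enzyme solution | schedule = 30 min compound-proteasome preincubation then 25 min substrate reaction, room temperature | measured by = fluorescence, ex 355 nm, em 460 nm | benchmarks = no-proteasome wells (full inhibition) and compound-free wells (no inhibition)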
PfM18AAP inh-2: confirmation of Plasmodium falciparum M18 aspartyl aminopeptidase inhibitors | shares compounds with PfM18AAP inh-1 | recombinant PfM18AAP, H-Glu-NHMec fluorogenic cleavage | inhibition, % at 7.35 µM | 2,400 compounds, 28% hits | AID 2170;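 active = mean inhibition over replicate wells above the hit cutoff set for the earlier primary screen, cut at about 29% in these data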
CTSL1 confirm: counter-screen for PFM18AAP inhibitors: confirmation of human cathepsin L inhibitors; shares compounds with PfM18AAP inh-1; purified cathepsin L1, Z-Leu-Arg-MCA fluorescence; inhibition, % at 5.96 µM; 2,400 tested, under 10 active; AID 2178;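 active = average inhibition across replicates above the hit cutoff set in the earlier primary screen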
Of the large screens only hits and unclear results are named; the others gave an inactive call (follow-up assays come after a bar, where shown). A selection: hits, their analogues and other compounds. The true share with any hit is near 4.6%.

Cc1cc(NN)nc(NS(=O)(=O)c2ccccc2)n1	PfM18AAP inh-1 35 | PfM18AAP inh-2 inactive | CTSL1 confirm inactive
Cc1ccc2nsnc2c1NS(=O)(=O)c1c(C)ccc2nsnc12	none
C/C(=N\NC(=O)CC#N)c1ccc(Oc2ccccc2)cc1	PfM18AAP inh-1 33 (no result: UCH37 DUB inh) | PfM18AAP inh-2 inactive | CTSL1 confirm inactive
CCN(CC)C(=O)C1CCCN(c2ccc([N+](=O)[O-])cc2C=NNC(=O)c2cccc([N+](=O)[O-])c2)C1 (stereo unspecified)	none (no result: ALR H2O2 inh, PfM18AAP inh-1, Rtt109 Vps75, FAS TE block, HDAC3 inhib)
CCN(CC)CCNC(=O)c1cc([N+](=O)[O-])c(N(C)C)cc1OC	none
CN1CCc2c(sc3nc(SCC(=O)NCc4ccco4)n(-c4ccccc4)c(=O)c23)C1	PfM18AAP inh-1 39 | PfM18AAP inh-2 inactive | CTSL1 confirm inactive
CC(=O)N(c1ccc2oc(=O)sc2c1)S(=O)(=O)c1ccc(C(=O)O)cc1	PfM18AAP inh-1 46 (no result: ALR H2O2 inh) | PfM18AAP inh-2 inactive | CTSL1 confirm inactive
COc1cc(/C=N/Nc2cc(C)nc(NS(=O)(=O)c3ccccc3)n2)ccc1O	PfM18AAP inh-1 32 (no result: UCH37 DUB inh) | PfM18AAP inh-2 inactive | CTSL1 confirm inactive
COc1cc(C(C)=NNC(=O)c2ccc(CSc3nncn3C)cc2)cc(OC)c1OC	none (no result: ALR H2O2 inh, PfM18AAP inh-1, Rtt109 Vps75, FAS TE block, HDAC3 inhib)
C=CCc1cccc(C=NNC(=O)CNc2ccccc2)c1O	none (no result: ALR H2O2 inh, PfM18AAP inh-1, Rtt109 Vps75, FAS TE block, HDAC3 inhib)
Cc1ccccc1OCc1nc2ccccc2c(=O)n1N=Cc1cn[nH]c1-c1ccc(Br)cc1	none (no result: ALR H2O2 inh, PfM18AAP inh-1, Rtt109 Vps75, FAS TE block, HDAC3 inhib)
C=CCN=c1scc(-c2ccco2)n1/N=C/c1ccc(O)c(O)c1O	ALR H2O2 inh 99, PfM18AAP inh-1 45, Rtt109 Vps75 inconclusive (no result: UCH37 DUB inh) | PfM18AAP inh-2 inactive | CTSL1 confirm inactive
CCC(Cc1ccccc1)=NNC(=O)c1cccc(Br)c1	none (no result: ALR H2O2 inh, PfM18AAP inh-1, Rtt109 Vps75, FAS TE block, HDAC3 inhib)
Cc1ccc(C(=O)Nn2c(O)c(C=C3N=c4ccccc4=N3)sc2=S)cc1	PfM18AAP inh-1 55 | PfM18AAP inh-2 inactive | CTSL1 confirm inactive
Cc1c(N=Cc2c(O)n(C)c(=O)c3ccccc23)c(=O)n(-c2ccccc2)n1C	none
O=C(/C=C/c1ccccc1)c1cc(Br)ccc(=O)c1O	PfM18AAP inh-1 54 | PfM18AAP inh-2 inactive | CTSL1 confirm inactive
Nn1cnnc1N/N=C/c1ccc(Cl)cc1Cl	PfM18AAP inh-1 48 (no result: UCH37 DUB inh) | PfM18AAP inh-2 inactive | CTSL1 confirm inactive
CC(=O)N(c1ccc2oc(=O)sc2c1)S(=O)(=O)c1cccs1	PfM18AAP inh-1 40 (no result: ALR H2O2 inh) | PfM18AAP inh-2 inactive | CTSL1 confirm inactive
Oc1c(C=C2N=c3ccccc3=N2)sc(=S)n1-c1ccc(F)cc1	PfM18AAP inh-1 38 | PfM18AAP inh-2 inactive | CTSL1 confirm inactive
COc1ccc(C=NNc2nc(N3CCCC3)nc(N3CCCC3)n2)cc1O	none (no result: ALR H2O2 inh, PfM18AAP inh-1, Rtt109 Vps75, FAS TE block, HDAC3 inhib)
CC(SCC(=O)Nc1ccccc1)c1nc2ccccc2c(=O)[nH]1 (stereo unspecified)	none
O=C(Nc1ccc(N2CCOCC2)cc1N1CCOCC1)c1ccc([N+](=O)[O-])cc1	none
CN=c1scc(C)n1/N=C/c1ccc(O)c(O)c1O	ALR H2O2 inh 100, PfM18AAP inh-1 47 (no result: UCH37 DUB inh) | PfM18AAP inh-2 inactive | CTSL1 confirm inactive
Cc1cc(NN)nc(NS(=O)(=O)c2ccc(Cl)cc2)n1	PfM18AAP inh-1 37 (no result: HDAC3 inhib, UCH37 DUB inh) | PfM18AAP inh-2 inactive | CTSL1 confirm inactive
CCCC(=O)N(c1ccc2oc(=O)sc2c1)S(=O)(=O)c1ccccc1	PfM18AAP inh-1 33 | PfM18AAP inh-2 inactive | CTSL1 confirm inactive
CC(=NNC(=O)c1ccncc1)c1cccs1	none (no result: ALR H2O2 inh, PfM18AAP inh-1, Rtt109 Vps75, FAS TE block, HDAC3 inhib)
CCOC(=O)c1c(C)n(C)c2cc(Br)c(OC)cc12	none
COCCN=c1scc(-c2ccco2)n1/N=C/c1ccc(O)c(O)c1O	ALR H2O2 inh 99, PfM18AAP inh-1 36, Rtt109 Vps75 inconclusive (no result: UCH37 DUB inh) | PfM18AAP inh-2 inactive | CTSL1 confirm inactive
COc1cccc2cc(C(=O)Nc3ccccc3C)/c(=N/O)oc12	PfM18AAP inh-1 49 (no result: UCH37 DUB inh) | PfM18AAP inh-2 inactive | CTSL1 confirm inactive
COc1cc(/C=N/Nc2nc(C)nc3c2cnn3-c2ccccc2)ccc1O	PfM18AAP inh-1 33 (no result: ALR H2O2 inh, HDAC3 inhib, UCH37 DUB inh) | PfM18AAP inh-2 inactive | CTSL1 confirm inactive
COC(=O)c1ccc(C2C(C#N)=C(N)Oc3cc(O)ccc32)cc1 (stereo unspecified)	none
CC(=NNC(=O)c1ccccc1)C(=O)O	none (no result: ALR H2O2 inh, PfM18AAP inh-1, Rtt109 Vps75, FAS TE block, HDAC3 inhib)
